From ChEMBL document CHEMBL4033652, “Design, synthesis, and pharmacological evaluation of 4-azolyl-benzamide derivatives as novel GPR52 agonists” (Bioorg Med Chem, 2017)

Experiments:
[1] = biological target: T1, G-protein coupled receptor 52 (Homo sapiens, UniProt Q9Y2T5); assay: Agonist activity at human GPR52 expressed in CHO cells assessed as increase in cAMP level after 30 mins by AlphaScreen assay relative to (N-(2-hydroxyethyl)-3-(2-(3-(trifluoromethyl)benzyl)-1-benzofuran-4-yl)benzamide); assay type: functional, cell-based
T1 sequence (Q9Y2T5 whole entry): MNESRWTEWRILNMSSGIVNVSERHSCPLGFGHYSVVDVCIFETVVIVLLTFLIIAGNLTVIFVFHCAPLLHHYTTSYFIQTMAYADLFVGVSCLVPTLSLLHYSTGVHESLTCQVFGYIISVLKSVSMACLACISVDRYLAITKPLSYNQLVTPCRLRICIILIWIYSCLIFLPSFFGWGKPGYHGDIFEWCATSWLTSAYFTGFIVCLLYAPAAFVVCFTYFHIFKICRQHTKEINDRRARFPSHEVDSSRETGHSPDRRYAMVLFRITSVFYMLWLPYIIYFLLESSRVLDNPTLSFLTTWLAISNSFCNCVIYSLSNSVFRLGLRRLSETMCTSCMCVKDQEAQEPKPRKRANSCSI
Outline: (§1)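 CHO cells stably expressing human GPR52, 10,000 cells per well, exposed to compound 30 min at 37°C in HBSS with 5 mM HEPES pH 7.6, 0.5% BSA, 100 µM IBMX and 100 µM Ro20-1724. cAMP measured by AlphaScreen with acceptor and biotinylated donor beads after overnight room-temperature incubation. Emax set relative to the reference benzofuran benzamide (100%). EC50 taken from mean curves, n = 2–4, with 95% CI.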

[2] = biological target: T1, G-protein coupled receptor 52; assay: Agonist activity at human GPR52 expressed in CHO cells assessed as increase in cAMP level after 30 mins by AlphaScreen assay; assay type: functional, cell-based
Outline: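 CHO cells stably expressing human GPR52 (10,000/well) exposed to compound at various concentrations, 30 min, 37°C, in HBSS with 5 mM HEPES pH 7.6, 0.5% BSA, 100 µM IBMX and 100 µM Ro20-1724. AlphaScreen acceptor/donor beads added overnight at room temperature. Response expressed relative to a reference benzofuran agonist (100%). EC50 from mean curves, n = 2–4, 95% CI.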

[3] = biological target: T1, G-protein coupled receptor 52; assay: Agonist activity at human GPR52 expressed in CHO cells assessed as increase in cAMP level at 1 uM after 30 mins by AlphaScreen assay relative to (N-(2-hydroxyethyl)-3-(2-(3-(trifluoromethyl)benzyl)-1-benzofuran-4-yl)benzamide); assay type: functional, cell-based; outline: as §1
[4] = Oral bioavailability in Sprague-Dawley rat at 1 mg/kg administered as cassette dose by LC-MS/MS analysis; assay type: ADME, organism-based; conditions: in vivo
Outline: (§2)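 Cassette dosing in non-fasted male SD rats (n = 3): i.v. 0.1 mg/kg or p.o. 1 mg/kg. Plasma prepared from blood, deproteinized, centrifuged, supernatant measured by LC/MS/MS. AUC taken over 0–8 h.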

[5] = Total clearance in Sprague-Dawley rat at 0.1 mg/kg, iv or 1 mg/kg, po administered as cassette dose by LC/MS/MS analysis; assay type: ADME, organism-based; conditions: in vivo; outline: as §2
[6] = AUC (0 to 8 hrs) in Sprague-Dawley rat at 1 mg/kg, po administered as cassette dose by LC-MS/MS analysis; assay type: ADME, organism-based; design: time < 8 hr, dose 1 mg/kg, route oral; conditions: in vivo; outline: as §2

Emax [1] | EC50 [2] | Emax [3] | bioavailability [4] | clearance [5] | AUC(0-t) at 8 h [6] | SMILES
– | > 1 µM | 11% | – | – | – | Cc1nc(Cc2cccc(C(F)(F)F)c2)sc1-c1ccc(C(N)=O)nc1 [TP-024n]
84% | 0.083 µM | – | – | – | – | CCc1cc(-c2sc(Cc3cccc(C(F)(F)F)c3)nc2C)ccc1C(N)=O
88% | 0.17 µM | – | – | – | – | COc1cc(-c2sc(Cc3cccc(C(F)(F)F)c3)nc2C)ccc1C(N)=O
87% | 1.4 µM | – | – | – | – | Cc1cc(C(N)=O)ccc1-c1sc(Cc2cccc(C(F)(F)F)c2)nc1C
93% | 0.22 µM | – | – | – | – | Cc1nc(Cc2cccc(C(F)(F)F)c2)sc1-c1ccc(C(N)=O)cc1

More lines, now with the values behind:

SMILES | Emax [1] | EC50 [2] | Emax [3] | bioavailability [4] | clearance [5] | AUC(0-t) at 8 h [6]
Cc1cc(-c2sc(Cc3cccc(N(C)C)c3)nc2C)ccc1C(N)=O | 101% | 0.69 µM | – | – | – | –
Cc1cc(-c2sc(Cc3cccc(Cl)c3)nc2C)ccc1C(N)=O | 75% | 0.13 µM | – | – | – | –
Cc1cc(-c2sc(Cc3ccccc3Cl)nc2C)ccc1C(N)=O | 51% | 3.9 µM | – | – | – | –
Cc1cc(-c2sc(Cc3cc(F)cc(C(F)(F)F)c3)nc2C)ccc1C(N)=O | 93% | 0.011 µM | – | 14% | 2.37 L/h/kg | 0.0605 µg·h/mL
Cc1cc(-c2sc(Cc3cc(F)cc(Cl)c3)nc2C)ccc1C(N)=O | 88% | 0.025 µM | – | – | – | –
